Assay outcomes deposited in PubChem by several laboratories.
A selection: hits, their analogues and other compounds. The true share with any hit is near 1.9%.
SK-BR-3 tox 24h = SK-BR-3 proliferation inhibitors. SK-BR-3 viability, CellTiter-Glo ATP luminescence, 24 h; stronger effect = lower value. viability, % at 10 µM. 41,000 compounds, 0.47% hits. AID 847;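 active = viability at or below the median of all test compounds minus 3 SD, in both replicates if run twice, cut at about 45% in these data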;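 note: 100% = median untreated cell wells and 0% = median positive control drug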
HEK293 NFkB inh = inhibitors of the PMA/ionomycin-induced NF-kB reporter in HEK293 cells. 62,000 compounds, 0.21% hits. inhibition, % at 3 µM. HEK-293 NF-kB luciferase reporter, luminescence. AID 465;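 active = inhibition above the mean of all tested compounds plus 3 SD, cut at about 40% in these data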;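 note: 0% = stimulated DMSO wells and 100% = 10 µM reference inhibitor 5653914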
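Timing: 1 h pretreatment, 16 h stimulation, 37 °C; system: HEK-293 cells with stable firefly luciferase reporter driven by four HIV NF-kB elements; doses: 3 µM once, 0.30% DMSO; measured by: luciferase luminescence; control set: DMSO and 10 µM reference inhibitor; repeats: single test; reagent: PMA plus ionomycin mix as NF-kB-activating stimulus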
S1P1 ag pot = activates or potentiates agonism at human S1P1 receptor. P21453. S1P1 CRE-bla cells, forskolin, beta-lactamase FRET, potentiator mode; S1P1 agonist co-added at EC20, 2 nM; 100% = saturating reference agonist, 0% = basal. activation, % at 9.5 µM. 56,000 compounds, 0.57% hits. AID 449;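 active = activation above a cutoff set at the mean activation of all tested compounds plus 3 SD, cut at about 54% in these data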;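 note: forskolin at 4 µM as EC80 and the EC20 agonist is SEW2871; 100% = SEW2871 at its EC100 plus forskolin at EC80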
Target sequence (P21453 whole entry, looked up): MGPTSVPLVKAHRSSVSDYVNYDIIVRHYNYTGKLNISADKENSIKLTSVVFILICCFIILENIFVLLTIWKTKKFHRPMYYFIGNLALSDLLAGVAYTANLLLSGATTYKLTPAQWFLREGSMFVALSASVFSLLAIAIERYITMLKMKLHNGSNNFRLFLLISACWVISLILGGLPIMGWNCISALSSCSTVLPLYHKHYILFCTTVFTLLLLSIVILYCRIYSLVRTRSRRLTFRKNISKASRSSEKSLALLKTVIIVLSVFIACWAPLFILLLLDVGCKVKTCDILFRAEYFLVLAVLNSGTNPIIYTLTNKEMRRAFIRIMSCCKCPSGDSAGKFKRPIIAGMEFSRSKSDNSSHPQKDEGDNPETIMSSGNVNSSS
Jurkat viability = reduces viability or proliferation of Jurkat cells; Jurkat E6.1 viability, ATP luminescence, 48 h; inhibition, % at 4 µM; 56,000 compounds, 1.2% hits; AID 463;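 active = inhibition above the mean inhibition of all tested compounds plus 3 SD, cut at about 28% in these data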
The depositor's hits bear a star; ? = inconclusive; nt = no result given.

SMILES | SK-BR-3 tox 24h | HEK293 NFkB inh | S1P1 ag pot | Jurkat viability
Cc1c(C(=O)OCc2ccccc2)[nH]c2c1C(=O)CC(c1ccco1)C2 (stereo not drawn) | nt | 38 | -1 | 98*
CCC1SC(N)=NC1=O (stereo not drawn) | 113 | nt | -7 | nt
CS(=O)(=O)N1CCc2cc(-c3csc(NC(=O)Cc4cccs4)n3)ccc21 | 97 | 16 | 42 | 70*
Nc1nnc(CCN2C(=O)CSC2=O)s1 | 40* | 11 | 10 | -1
Cc1ccnc(NC(=O)CCCOc2cc(=O)n(C)c3ccccc23)c1 | nt | 7 | -25 | 89*
COc1ccc(-c2nnnn2-c2ccccc2OC)cc1 | 112 | 5 | 13 | 48*
Cc1ccc(C2CC(C(F)(F)F)n3nc(C(=O)NCC4CCCO4)cc3N2)cc1 (stereo not drawn) | 95 | 2 | -7 | 0
Oc1c(CN2CCc3ccccc3C2)cc(Cl)c2cccnc12 | nt | 10 | 11 | 16
CCCCOc1[nH]c2nc(-c3ccco3)n(Cc3ccco3)c(=N)c2c1C#N | 87 | -4 | 19 | 5
N#CC12CCCCC1CC1CCCCC1(C#N)N2Cc1cccnc1 (stereo not drawn) | 82 | nt | 0 | nt
CN(C)CCCN1C(=O)C(=O)/C(=C(/O)c2ccc3c(c2)OCCO3)C1c1ccccn1 (stereo not drawn) | 95 | 14 | 4 | -9
Cc1nnc(SC(=O)N2c3ccccc3Sc3ccccc32)s1 | nt | 28 | 115* | 17
CCCc1cc(C(=O)NCC(C)C)no1 | nt | 2 | -7 | 0
Clc1ccc(SCCn2ccnc2)cc1 | nt | 8 | -14 | -1
CCOC(=O)CSc1nnc(-c2ccco2)n1-c1ccccc1 | nt | 16 | 1 | -2
O=C(CCS(=O)(=O)c1ccc(Cl)cc1)N1CCN(S(=O)(=O)c2cccs2)CC1 | nt | 14 | 0 | 9
COc1cc(CC(NC(C)=O)C(=O)NC2CCN(c3nc(C)cc(C)c3C#N)CC2)cc(OC)c1 (stereo not drawn) | 104 | 56* | 10 | -2
CC(C)Cn1c(SCc2nnc(-c3cccs3)o2)nc(O)cc1=O | nt | 18 | 16 | -5
Cc1cc(=O)oc2cc(OCC(=O)N3c4ccccc4CC3C)ccc12 (stereo not drawn) | 75 | 24 | 28 | 72*
COC(=O)C(NS(C)(=O)=O)(c1c(C)[nH]c2ccccc12)C(F)(F)F (stereo not drawn) | nt | 7 | -9 | -3
Oc1ccccc1-c1nnc(SCCN2CCOCC2)n1Cc1ccccc1 | 81 | 28 | -10 | 78*
CCS(=O)(=O)NCC(c1cccnc1)N1CCN(c2ccccc2F)CC1 (stereo not drawn) | 94 | 12 | -10 | -9
COc1ccc(CNC(=O)c2cc3c(C)nc4ccccc4c3o2)c(OC)c1 | nt | 17 | 94* | 60*
CCc1cccc(Nc2cc(C)nc3ncnn23)c1 | nt | 5 | -22 | -5
Cn1c(=O)oc2cc(S(=O)(=O)N3CCCc4ccccc43)ccc21 | nt | 8 | 19 | 91*
SMILES | SK-BR-3 tox 24h | HEK293 NFkB inh | S1P1 ag pot | Jurkat viability
Cc1ccc(Cl)cc1N1CCN(C(=O)C2CCN(c3nnc(-n4cccc4)s3)CC2)CC1 | nt | 9 | 87* | 41*
O=C(NCCc1ccccc1)C1CCCN(S(=O)(=O)c2cccs2)C1 (stereo not drawn) | nt | 15 | -2 | -5
Cc1cc(C(=O)N2CCN(C(c3ccccc3)c3ccccc3)CC2)no1 | 101 | 15 | 69* | 9
O=C(Nc1ccc(N2CCCCC2)c(Cl)c1)c1cccnc1 | nt | 36 | 40 | 33*
CCCCOC(=O)c1[nH]c2c(c1C)C(=O)CC(c1cc(OC)c(OC)c(OC)c1)C2 (stereo not drawn) | nt | 27 | 134* | 46*
COc1cccc(CNC(=O)c2cc3oc4ccccc4c3n2C)c1OC | nt | 18 | -18 | 29*
CCc1ccc(CNc2ccc(O)cc2)cc1 | 99 | 0 | -15 | 38*
O=C(Nc1ccc(N2CCOCC2)c(Cl)c1)c1cccc(F)c1 | 73 | -59 | 88* | 1
COc1cc(C2=NOC(C(=O)NCc3ccc(F)cc3)C2)cc(OC)c1OC (stereo not drawn) | nt | 30 | -15 | 96*
CCc1nnc(NC(=O)c2ccncc2)s1 | 75 | -8 | -10 | 5
Cc1nnc(SCCn2c(N3CCN(c4ccccc4)CC3)nc3c2c(=O)n(C)c(=O)n3C)s1 | nt | 19 | -22 | 3
CC(CCc1ccccc1)NC(=O)C1CCN(S(=O)(=O)c2cnc[nH]2)CC1 (stereo not drawn) | nt | 18 | -2 | 1
CCOC(=O)c1c(NC(=O)c2cc(C3CC3)on2)sc2c1CCCC2 | nt | -9 | -3 | -2
CCOC(=O)CS(=O)(=O)c1nc(-c2ccccc2)cc(C(F)(F)F)n1 | ? | 4 | 2 | 55*
Cc1oc2cc3c(C(=O)OCCN(C)C)c(C)oc3cc2c1C(=O)OCCN(C)C | 103 | 78* | -3 | 6
O=C(c1ccco1)N1CCN(C(=O)N2c3ccccc3Sc3ccccc32)CC1 | 93 | 38 | 15 | 98*
O=C(Nc1c(F)cc(F)cc1Br)c1cc(-c2ccc(O)cc2)on1 | nt | 7 | 99* | 6
O=C(CCCn1nnc(-c2cccnc2)n1)c1ccc(F)cc1 | 89 | 0 | -8 | 1
C=CCn1c(COc2ccc(CC)cc2)nnc1SC/C(O)=C(\C#N)c1nc2ccccc2[nH]1 | 29* | 6 | nt | nt
O=S(=O)(NC1CCCC1)c1cccc(S(=O)(=O)N2CCC(n3nnc4ccccc43)CC2)c1 | 79 | 1 | 22 | 10
CCOC(=O)N1CCC(N2C(=O)c3ccc(C(=O)NC4CCCCCC4)cc3C2=O)CC1 | nt | 10 | -19 | -3
O=C(O)c1ccc(COc2ccc(CO)cc2Cl)cc1 | 97 | -8 | -2 | 4
CCOC(=O)CS(=O)(=O)c1ccc2ccccc2c1 | 105 | 7 | nt | nt
CC1CCCN(C(=O)Cn2c(-c3nonc3N)nc3ccccc32)C1 (stereo not drawn) | 94 | 20 | -4 | 1
O=C(Nc1nc2c(s1)CCCC2)c1cc2n(n1)C(C(F)(F)F)CC(C1CC1)N2 (stereo not drawn) | 73 | -37 | 107* | 8
SMILES | SK-BR-3 tox 24h | HEK293 NFkB inh | S1P1 ag pot | Jurkat viability
COc1ccccc1-n1cnc(N)c1C(=O)c1ccccc1 | 128 | 12 | -6 | 36*
NS(=O)(=O)c1ccc(NC(=O)c2ccccc2C(=O)N2CCCCC2)cc1 | 80 | 16 | -5 | -4
CN(C)CC(C(=O)c1ccccc1)c1ccccc1 (stereo not drawn) | 6.4* | 32 | 82 | 101*
Cc1c(C(=O)N2CCN(c3ccccc3)CC2)sc2ncnc(N3CCN(c4ccccc4)CC3)c12 | nt | 20 | 1 | 6
CCN(CC)S(=O)(=O)c1cc(C(=O)n2cccn2)c(Cl)cc1Cl | 119 | 4 | -11 | -1
CCOc1ccc(OCc2cccc(C(=O)O)c2)cc1 | 95 | 97* | 15 | 12
COc1ccc(NS(=O)(=O)c2cccc(C(=O)O)c2)cc1 | nt | 14 | -6 | -2
CC1=C(C(=O)OCc2ccc3c(c2)OCO3)C(c2ccccc2)NC(=O)N1 (stereo not drawn) | 95 | 37 | 88* | 38*
COc1ccc(Br)cc1CNc1ccc(O)cc1 | 90 | 18 | 28 | 5
